Legend:
[1] = Growth inhibition of human Hs 578T cells assessed as cell growth at 10^-4 M incubated for 48 hrs by sulforhodamine B assay; type: functional; conditions: read-out: Activity
CCRF-CEM [2] = experiment: Growth inhibition of human CCRF-CEM cells incubated for 48 hrs by sulforhodamine B assay; type: functional
In short: (§1)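 Leukemia line in the five-dose format: five concentrations from 10-fold or ½-log serial dilutions. Plated at 5,000–40,000 cells per well, preincubated 24 h, then compound added for 48 h at 37 °C, 5% CO₂. Sulforhodamine B absorbance read at 515 nm. Growth is computed against time-zero (Tz) and control (C) readings; GI₅₀ is where [(Ti−Tz)/(C−Tz)]×100 = 50.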

[3] = Growth inhibition of human COLO205 cells incubated for 48 hrs by sulforhodamine B assay; type: functional; conditions: COLO 205, 48 h
In short: (§2)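 Cells seeded at 5,000–40,000/well according to doubling time and preincubated 24 h at 37 °C, 5% CO2. Time-zero plates were TCA-fixed. DMSO concentrate was diluted in medium with 50 µg/ml gentamicin to give five concentrations (10-fold or ½ log steps), then exposed 48 h. Cells were TCA-fixed, stained with 0.4% SRB and read at 515 nm. Percent growth was taken against time-zero and control; GI50, TGI and LC50 derived.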

[4] = Growth inhibition of human SF539 cells incubated for 48 hrs by sulforhodamine B assay; type: functional; conditions: SF-539, 48 h
In short: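 Cells were plated at 5,000–40,000 per well according to doubling time and preincubated 24 h at 37 °C in 5% CO2; time-zero plates were then TCA-fixed. Five concentrations (10-fold or ½-log dilutions, DMSO stock) were incubated 48 h. Cells were TCA-fixed, stained with 0.4% SRB and read at 515 nm. GI50 was taken where [(Ti−Tz)/(C−Tz)]×100 = 50.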

786-0 [5] = experiment: Growth inhibition of human 786-0 cells assessed as cell growth at 10^-5 M incubated for 48 hrs by sulforhodamine B assay; type: functional; conditions: 786-0, 48 h, read-out: Activity
In short: (§3)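 Five-dose assay: five concentrations from 10-fold or ½-log serial dilutions. Cells are plated at 5,000–40,000 per well according to doubling time, grown 24 h, then exposed 48 h at 37 °C, 5% CO₂. Fixed with cold 50% TCA (final addition) for 60 min at 4 °C and stained with 0.4% SRB in 1% acetic acid. Bound dye is solubilized in 10 mM Tris base and read at 515 nm. GI₅₀ is where [(Ti−Tz)/(C−Tz)]×100 = 50, with a time-zero plate as Tz.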

A498 [6] = experiment: Growth inhibition of human A498 cells assessed as cell growth at 10^-8 M incubated for 48 hrs by sulforhodamine B assay; type: functional; conditions: A498, 48 h, read-out: Activity; in short: as §3
K562 = experiment: Growth inhibition of human K562 cells assessed as cell growth at 10^-7 M incubated for 48 hrs by sulforhodamine B assay; type: functional; conditions: K562, 48 h, read-out: Activity
EKVX = experiment: Growth inhibition of human EKVX cells assessed as cell growth at 10^-7 M incubated for 48 hrs by sulforhodamine B assay; type: functional; conditions: read-out: Activity; in short: as §2
[7] = Growth inhibition of human HOP62 cells assessed as cell growth at 10^-7 M incubated for 48 hrs by sulforhodamine B assay; type: functional; conditions: HOP-62, 48 h, read-out: Activity
SK-MEL-28 = experiment: Growth inhibition of human SK-MEL-28 cells assessed as cell growth at 10^-4 M incubated for 48 hrs by sulforhodamine B assay; type: functional; conditions: SK-MEL-28, 48 h, read-out: Activity
786-0 [8] = experiment: Growth inhibition of human 786-0 cells assessed as cell growth at 10^-4 M incubated for 48 hrs by sulforhodamine B assay; type: functional; conditions: 786-0, 48 h, read-out: Activity; in short: as §3
[9] = Growth inhibition of human IGROV1 cells assessed as cell growth at 10 uM incubated for 48 hrs by sulforhodamine B assay; type: functional; conditions: IGROV-1, 48 h, read-out: Activity
A498 [10] = experiment: Growth inhibition of human A498 cells assessed as cell growth at 10 uM incubated for 48 hrs by sulforhodamine B assay; type: functional; conditions: A498, 48 h, read-out: Activity
In short: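 One-dose screen at 10 µM final. Cells are plated at 5,000–40,000 per well according to doubling time and preincubated 24 h at 37 °C, 5% CO₂. Compound (DMSO stock diluted in medium with 50 µg/ml gentamicin) is then added for 48 h. Growth percent is read by sulforhodamine B staining, absorbance at 515 nm.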

MDA-MB-231 = experiment: Growth inhibition of human MDA-MB-231 cells assessed as cell growth at 10 uM incubated for 48 hrs by sulforhodamine B assay; type: functional; conditions: MDA-MB-231, 48 h, read-out: Activity
CCRF-CEM [11] = experiment: Growth inhibition of human CCRF-CEM cells assessed as cell growth at 10^-8 M incubated for 48 hrs by sulforhodamine B assay; type: functional; conditions: read-out: Activity; in short: as §1
A549 = experiment: Growth inhibition of human A549/ATCC cells assessed as cell growth at 10^-8 M incubated for 48 hrs by sulforhodamine B assay; type: functional; conditions: A549, 48 h, read-out: Activity; in short: as §3
NCI-H322M = experiment: Growth inhibition of human NCI-H322M cells assessed as cell growth at 10^-8 M incubated for 48 hrs by sulforhodamine B assay; type: functional; conditions: read-out: Activity
U-251 = experiment: Growth inhibition of human U251 cells assessed as cell growth at 10^-8 M incubated for 48 hrs by sulforhodamine B assay; type: functional; conditions: U-251, 48 h, read-out: Activity
[12] = Growth inhibition of human UACC62 cells assessed as cell growth at 10^-6 M incubated for 48 hrs by sulforhodamine B assay; type: functional; conditions: UACC-62, 48 h, read-out: Activity
HT-29 = experiment: Growth inhibition of human HT-29 cells assessed as cell growth at 10^-5 M incubated for 48 hrs by sulforhodamine B assay; type: functional; conditions: HT-29, 48 h, read-out: Activity
[13] = Growth inhibition of human SF268 cells assessed as cell growth at 10 uM incubated for 48 hrs by sulforhodamine B assay; type: functional; conditions: SF-268, 48 h, read-out: Activity
Albumin = Albumin (Bos taurus, UniProt P02769); experiment: Binding affinity to bovine serum albumin assessed as hyperchromicity in absorption spectra up to 20 uM after 5 mins by UV-visible spectroscopic analysis relative to control; type: ADME; conditions: cattle, isolated protein
Albumin, sequence (P02769 whole entry): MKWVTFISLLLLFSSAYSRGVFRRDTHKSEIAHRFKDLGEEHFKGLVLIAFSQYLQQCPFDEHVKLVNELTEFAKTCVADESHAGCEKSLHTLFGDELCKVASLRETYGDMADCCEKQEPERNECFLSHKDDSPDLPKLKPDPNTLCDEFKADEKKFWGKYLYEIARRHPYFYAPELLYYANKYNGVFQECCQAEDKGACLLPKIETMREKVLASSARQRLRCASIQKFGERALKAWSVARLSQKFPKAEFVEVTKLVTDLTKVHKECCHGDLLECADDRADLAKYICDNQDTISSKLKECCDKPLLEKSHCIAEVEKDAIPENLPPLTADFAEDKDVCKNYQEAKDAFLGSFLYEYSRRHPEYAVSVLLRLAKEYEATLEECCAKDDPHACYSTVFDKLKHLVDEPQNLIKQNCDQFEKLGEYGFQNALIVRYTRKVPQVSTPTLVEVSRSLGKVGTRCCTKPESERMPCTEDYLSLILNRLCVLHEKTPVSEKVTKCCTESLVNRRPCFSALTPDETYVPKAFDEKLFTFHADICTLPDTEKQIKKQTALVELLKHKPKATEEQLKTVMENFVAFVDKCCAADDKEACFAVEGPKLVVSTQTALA
In short: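 UV-visible absorption titration of 10 µM BSA in 0.1 M phosphate buffer pH 7.4 with increasing compound, 0–20 µM. Compounds diluted from DMSO stocks into buffer. Spectra recorded 200–800 nm in a 1 cm quartz cell at 300 K after 5 min equilibration. The BSA band is at 279 nm; changes are compared with BSA alone.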

[14] = read-out: LC50 (the source's name)
[15] = read-out: pLC50 (the source's name) (converted)

Row | Structure (SMILES) | growth at 100 µM [1] | GI50 (CCRF-CEM [2]; read-out: GI50) | TGI (CCRF-CEM [2]; read-out: TGI) | GI50 (CCRF-CEM [2]; read-out: pGI50 (converted)) | TGI (CCRF-CEM [2]; read-out: pTGI (converted)) | GI50 ([3]; read-out: GI50) | TGI ([3]; read-out: TGI) | GI50 ([3]; read-out: pGI50 (converted)) | TGI ([3]; read-out: pTGI (converted)) | GI50 ([4]; read-out: GI50) | TGI ([4]; read-out: TGI) | GI50 ([4]; read-out: pGI50 (converted)) | TGI ([4]; read-out: pTGI (converted)) | growth at 10 µM (786-0 [5]) | growth at 0.01 µM (A498 [6]) | growth at 0.1 µM (K562) | growth at 0.1 µM (EKVX) | growth at 0.1 µM [7] | growth at 100 µM (SK-MEL-28) | growth at 100 µM (786-0 [8]) | further results
1 | Clc1ccc(-c2nc(Nc3ccc(-c4nc5ccccc5[nH]4)cc3)nc(N3CCOCC3)n2)cc1 | -7% | 259 nM | 687 nM | 257 nM | 692 nM | 305 nM | 1070 nM | 302 nM | 1070 nM | 520 nM | 1.83 µM | 525 nM | 1.82 µM | -87% | 94% | 92% | 87% | 93% | -24% | -21% | growth at 10 µM [9]: -71.2%; growth at 10 µM (A498 [10]): -81.5%; growth at 10 µM (MDA-MB-231): -76.7%; growth at 0.01 µM (CCRF-CEM [11]): 98%; growth at 0.01 µM (A549): 96%; growth at 0.01 µM (NCI-H322M): 96%; growth at 0.01 µM (U-251): 99%; growth at 1 µM [12]: -53%; growth at 10 µM (HT-29): -74%; growth at 10 µM [13]: -82.7%; Activity (Albumin): 97.67%
2 | c1ccc2[nH]c(-c3ccc(Nc4nc(N5CCCCC5)nc(N5CCOCC5)n4)cc3)nc2c1 | -12% | 3250 nM | > 100000 nM | 3240 nM | > 100000 nM | 1860 nM | 3920 nM | 1860 nM | 3890 nM | 2140 nM | 5.75 µM | 2140 nM | 5.75 µM | -78% | 92% | 107% | 93% | 96% | -54% | -87% | CC50 (CCRF-CEM [2]; [14]): > 100 µM; CC50 (CCRF-CEM [2]; [15]): > 100 µM; LC50 ([3]; read-out: LC50): 8.27 µM; LC50 ([3]; read-out: pLC50 (converted)): 8.32 µM; CC50 [4, 14]: 28.5 µM; CC50 [4, 15]: 28.2 µM; growth at 10 µM [9]: 51.3%; growth at 10 µM (A498 [10]): -28.6%; growth at 10 µM (MDA-MB-231): 23.1%; growth at 0.01 µM (CCRF-CEM [11]): 99%; growth at 0.01 µM (A549): 94%; growth at 0.01 µM (NCI-H322M): 90%; growth at 0.01 µM (U-251): 99%; growth at 1 µM [12]: 92%; growth at 10 µM (HT-29): -36%; growth at 10 µM [13]: 33.8%; Activity (Albumin): 72.31%
